Article PMC8604211 (Clinical and Translational Science, 2021)
Where “and” joins values, the source holds several entries; their conditions need not be identical. Equal entries are not always repeated. Where two headings read alike, the source gives them in different places.

Tests used:
P-gp = P-gp (Homo sapiens, UniProt P08183); assay: P-gp bidirectional transport assay in human Caco-2 cell monolayers; format: in vitro ADME; details: Caco-2, pH 7.4
[1] = Rat ADME study with [14C]milademetan; format: in vivo; details: single oral [14C]milademetan 30 mg/kg
Milademetan PBPK model = assay: Milademetan PBPK model; design: species or system human
Summary of the method: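 Minimal PBPK model with one adjusting compartment and ADAM absorption that includes intestinal P-gp; renal and biliary clearance set to zero. Vss, kin, kout, Vsac and oral clearance fitted to healthy-subject plasma data after a single fasted 100 mg oral dose.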

Clinical DDI study U107 = format: in vivo, human
CYP3A5 = CYP3A5 (Homo sapiens, UniProt P20815); assay: Incubation of [14C]milademetan with recombinant human CYP3A5; format: in vitro ADME; details: [14C]milademetan 1 µM, 60 min, unpublished in-house data
[2] = Plasma protein unbound fraction measured in vitro; format: in vitro ADME
CYP3A4 [3] = target: T1, CYP3A4 (Homo sapiens, UniProt P08684); assay: CYP3A inhibition; format: in vitro ADME; details: pooled human hepatic microsomes, probe midazolam
Target sequence in this assay (P08684 2-503): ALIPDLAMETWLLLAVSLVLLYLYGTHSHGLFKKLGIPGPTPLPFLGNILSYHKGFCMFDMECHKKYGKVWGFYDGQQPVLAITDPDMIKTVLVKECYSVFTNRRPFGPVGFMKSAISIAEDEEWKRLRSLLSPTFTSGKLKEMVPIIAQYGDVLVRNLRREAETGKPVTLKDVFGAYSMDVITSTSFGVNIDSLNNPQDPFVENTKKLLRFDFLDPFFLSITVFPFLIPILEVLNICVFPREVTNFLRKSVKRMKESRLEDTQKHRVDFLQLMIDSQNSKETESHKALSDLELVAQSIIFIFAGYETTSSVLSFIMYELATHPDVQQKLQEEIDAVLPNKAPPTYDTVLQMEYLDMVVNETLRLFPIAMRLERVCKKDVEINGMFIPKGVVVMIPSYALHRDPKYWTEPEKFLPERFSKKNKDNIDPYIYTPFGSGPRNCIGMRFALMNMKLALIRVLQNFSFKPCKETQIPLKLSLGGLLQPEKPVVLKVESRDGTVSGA

[4] = ref NCT01877382, cited from earlier work; for maximum tolerated dose: advanced solid tumors or lymphomas
CYP3A4 [5] = target: T1, CYP3A4; assay: Incubation of [14C]milademetan with recombinant human CYP3A4; format: in vitro ADME; details: [14C]milademetan 1 µM, 60 min, unpublished in-house data
Target sequence in this assay (P08684 whole entry): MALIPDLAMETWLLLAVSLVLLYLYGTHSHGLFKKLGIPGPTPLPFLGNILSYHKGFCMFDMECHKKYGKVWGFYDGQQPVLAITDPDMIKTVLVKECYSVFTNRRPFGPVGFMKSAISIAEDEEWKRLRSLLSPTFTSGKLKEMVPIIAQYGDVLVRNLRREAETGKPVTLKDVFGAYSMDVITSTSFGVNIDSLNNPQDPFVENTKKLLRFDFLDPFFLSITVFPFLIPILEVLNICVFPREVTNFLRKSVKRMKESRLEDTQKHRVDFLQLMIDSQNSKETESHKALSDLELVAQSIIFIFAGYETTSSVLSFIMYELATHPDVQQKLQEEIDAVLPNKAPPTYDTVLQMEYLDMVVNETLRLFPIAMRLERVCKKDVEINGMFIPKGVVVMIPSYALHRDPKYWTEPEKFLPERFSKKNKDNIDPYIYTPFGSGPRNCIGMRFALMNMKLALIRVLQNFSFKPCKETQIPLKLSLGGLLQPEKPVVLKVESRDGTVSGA

[6] = Clinical food effect study; format: in vivo, human; details: high-calorie, high-fat meal vs fasted state; unpublished in-house data
[7] = bile duct–cannulated rats, up to 48 h
[8] = Optimized by fitting clinical data (U107), milademetan alone, fasted

Chain of P-gp (P08183 whole entry): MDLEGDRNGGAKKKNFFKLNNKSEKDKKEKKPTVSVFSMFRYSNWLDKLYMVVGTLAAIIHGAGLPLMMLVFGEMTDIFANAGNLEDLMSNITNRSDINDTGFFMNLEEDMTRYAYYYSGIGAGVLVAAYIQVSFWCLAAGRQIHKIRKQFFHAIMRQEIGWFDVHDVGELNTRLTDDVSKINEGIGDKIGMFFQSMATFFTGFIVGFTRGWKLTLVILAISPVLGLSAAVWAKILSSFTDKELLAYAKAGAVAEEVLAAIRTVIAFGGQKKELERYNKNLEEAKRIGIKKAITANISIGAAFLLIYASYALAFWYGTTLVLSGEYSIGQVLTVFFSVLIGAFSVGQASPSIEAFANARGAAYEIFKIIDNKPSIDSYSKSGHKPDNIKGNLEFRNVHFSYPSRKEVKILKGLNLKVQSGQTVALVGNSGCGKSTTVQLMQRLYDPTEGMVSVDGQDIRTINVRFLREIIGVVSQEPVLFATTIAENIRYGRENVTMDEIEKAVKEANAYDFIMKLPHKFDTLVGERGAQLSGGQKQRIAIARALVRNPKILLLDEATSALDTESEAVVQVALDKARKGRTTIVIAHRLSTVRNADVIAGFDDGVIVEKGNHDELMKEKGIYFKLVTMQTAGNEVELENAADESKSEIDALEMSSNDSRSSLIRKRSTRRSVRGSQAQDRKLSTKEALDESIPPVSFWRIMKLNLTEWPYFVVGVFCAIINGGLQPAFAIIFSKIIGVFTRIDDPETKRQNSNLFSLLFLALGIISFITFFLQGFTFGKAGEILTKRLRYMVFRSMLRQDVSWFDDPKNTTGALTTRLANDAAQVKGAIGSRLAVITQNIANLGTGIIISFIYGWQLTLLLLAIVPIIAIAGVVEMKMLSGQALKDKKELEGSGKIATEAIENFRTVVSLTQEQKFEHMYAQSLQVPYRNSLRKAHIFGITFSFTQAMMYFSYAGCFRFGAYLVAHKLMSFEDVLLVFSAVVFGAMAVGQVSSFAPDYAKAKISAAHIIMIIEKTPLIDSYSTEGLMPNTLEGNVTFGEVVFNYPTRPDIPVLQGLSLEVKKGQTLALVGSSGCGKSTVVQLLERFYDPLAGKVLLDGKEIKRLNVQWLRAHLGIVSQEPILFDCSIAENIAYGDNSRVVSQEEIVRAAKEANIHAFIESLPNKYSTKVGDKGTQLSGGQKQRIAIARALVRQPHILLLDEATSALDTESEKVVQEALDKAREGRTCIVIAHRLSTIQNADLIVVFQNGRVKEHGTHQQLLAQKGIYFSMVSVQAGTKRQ
Chain of CYP3A5 (P20815 whole entry): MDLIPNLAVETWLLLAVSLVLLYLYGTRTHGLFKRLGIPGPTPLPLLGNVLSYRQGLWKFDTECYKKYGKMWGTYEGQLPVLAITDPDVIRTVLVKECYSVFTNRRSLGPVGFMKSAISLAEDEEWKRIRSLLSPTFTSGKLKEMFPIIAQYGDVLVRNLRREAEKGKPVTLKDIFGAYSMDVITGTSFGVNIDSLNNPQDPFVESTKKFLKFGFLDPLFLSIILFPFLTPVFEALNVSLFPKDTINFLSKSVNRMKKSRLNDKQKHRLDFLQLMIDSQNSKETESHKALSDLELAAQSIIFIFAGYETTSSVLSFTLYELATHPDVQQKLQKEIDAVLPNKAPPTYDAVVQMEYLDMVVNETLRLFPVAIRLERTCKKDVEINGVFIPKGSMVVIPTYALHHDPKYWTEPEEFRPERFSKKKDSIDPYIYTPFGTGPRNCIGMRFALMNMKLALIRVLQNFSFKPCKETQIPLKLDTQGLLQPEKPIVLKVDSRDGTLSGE

In the case of `CC(C)NCC(O)COc1cccc2ccccc12` (stereo not drawn) [Propranolol, reference compound], the Papp (P-gp) is reported as 43 ×10⁻⁶ cm/s.

For `CC1(C)CCC2(CC1)N[C@@H](C(=O)N[C@@H]1CC[C@@H](C(N)=O)OC1)[C@H](c1ccnc(Cl)c1F)[C@]21C(=O)Nc2cc(Cl)ccc21` [milademetan], the “biliary excretion of radioactivity” value [1, 7] was 20.4 ± 1.8 % of the dose, the “radioactivity recovered in feces” value [1, 7] was 75.1 ± 3.3 % of the dose and the “radioactivity recovered in feces” value ([1]; noncannulated rats, after 168 hours) was 94.2 ± 0.7%. The “Vsac (volume of single adjusting compartment)” value (Milademetan PBPK model; [8]) was 0.5 L/kg, the “kin (first-order rate constant to single adjusting compartment)” value (Milademetan PBPK model; [8]) was 0.07 h⁻¹ and the “kout (first-order rate constant from single adjusting compartment)” value (Milademetan PBPK model; [8]) was 0.07 h⁻¹. For the same compound, the “CLint,CYP3A4 (CYP3A4-specific intrinsic clearance)” value (Milademetan PBPK model; Optimized by fitting clinical data (U107), milademetan and itraconazole sequence) was 0.459 µL/min/pmol of isoform, the “oral clearance (CLpo), optimized” value (Milademetan PBPK model; fitted to period one of sequence AB (alone, fasted), U107) was 8.5 L/h and the microsomal CLint (Milademetan PBPK model; human) was 40.2 µL/min/mg. The “fmCYP3A4 (fraction metabolized by CYP3A4)” value (Milademetan PBPK model; optimized to recover observed AUCR and CmaxR of sequence AB (itraconazole)) was 0.58, the Papp at 120 min (P-gp) was 17 ×10⁻⁶ cm/s and the CL/F (Clinical DDI study U107; 100 mg alone, fasted (sequence AB, treatment A), geometric mean (CV%)) was 6.8 L/h and 6.80 L/h and 6.80 (33.5) L/h. For the same compound, the CL/F (Clinical DDI study U107; 100 mg with itraconazole (treatment B), geometric mean (CV%)) was 3.13 L/h and 3.13 (35.4) L/h, the CL/F (Clinical DDI study U107; 100 mg with posaconazole (treatment C), geometric mean (CV%)) was 2.91 L/h and 2.91 (25.5) L/h and the AUC(0-t) (Clinical DDI study U107; human, plasma, oral, 100 mg, AUClast, 100 mg alone, 2 h following a full meal (sequence AC, treatment A), geometric mean (CV%)) was 13500 ng·h/mL. The Cmax (Clinical DDI study U107; human, plasma, oral, 100 mg, Cmax, 100 mg alone, 2 h following a full meal (sequence AC, treatment A), geometric mean (CV%)) was 675 ng/mL, the Tmax (Clinical DDI study U107; human, plasma, oral, 100 mg, Tmax, 100 mg alone, 2 h following a full meal (sequence AC, treatment A), median (minimum–maximum)) was 3.03 h and the Vd/F (Clinical DDI study U107; human, plasma, oral, 100 mg, Vz/F, 100 mg alone, 2 h following a full meal (sequence AC, treatment A), geometric mean (CV%)) was 223 L. The half-life (Clinical DDI study U107; human, plasma, oral, 100 mg, t1/2, 100 mg alone, 2 h following a full meal (sequence AC, treatment A), arithmetic mean (SD)) was 21.3 h, the remaining parent (CYP3A5) was 84 % of the total radioactivity and the fraction unbound [2] was 0.02. For the same compound, the KI (inactivation) (CYP3A4 [3]) was 60.5 µM, the Ki (CYP3A4 [3]) was 4.2 µM and the accumulation at steady-state ([4]; 120 mg q.d. 21/28, after 18–21 days of continuous dosing) was 1.8 fold. The “dose proportionality of systemic exposure” value ([4]; dose range 15–340 mg) was “dose‐proportional increase in systemic drug exposure”, the maximum tolerated dose ([4]; q.d. 3/14 × 2 schedule) was 260 mg and the maximum tolerated dose ([4]; q.d. 21/28 schedule) was 160 mg. The remaining parent (CYP3A4 [5]) was 61 % of the total radioactivity and the “reduction of exposure (AUC) with food” value [6] was 24%.
